The text below walks through data of ChEMBL document CHEMBL1137984, “Structure-activity relationship of heterobase-modified 2'-C-methyl ribonucleosides as inhibitors of hepatitis C virus RNA replication” (J Med Chem, 2004).

One data set deals with Nucleic Acid. In words: Inhibition of HCV RNA replication in a subgenomic bicistronic replicon assay in HB-1 cells. Conditions: Hepatitis C virus, HB1. It counts as functional, cell-based, Hepacivirus hominis. A digest of the protocol: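 Subgenomic bicistronic HCV replicon in HB-1 cells; viral RNA quantified by in situ RNase protection assay after 24 h of nucleoside treatment. EC50 averaged over at least two independent potency determinations. Nucleosides purified by preparative RP-HPLC, purity generally >98%.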

A short description of data set [1]: Cytotoxicity against HB-1 cells in an MTS-based assay. The class given is functional. Particulars: HB1.
A short description of data set [2]: Tmax value in rats. The class given is ADME. Conditions: rat, in vivo. In a few lines:
(§1)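 Male CRL rats; single intravenous dose of 1.0 mg/kg (N = 2) and oral dose at […] (N = 3). Plasma sampled and analysed by a method described earlier; clearance, half-life, Cmax, Tmax and %F derived from plasma levels.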

A short description of data set [3]: Clearance in rats when administered at a dose of 1 mg/kg i.v. and […] p.o. The class given is ADME, organism-based. The arrangement: dose 1 mg/kg. Conditions: rat, in vivo, iv. A digest of the protocol:
as §1

A short description of data set [4]: Oral bioavailability in rat. It counts as ADME, organism-based. Conditions: in vivo. In a few lines: as §1
Data set [5] in a line: Cmax value in rats. It counts as ADME, organism-based. Particulars: rat, in vivo. In a few lines: as §1
The nature of data set [6]: Half-life in rats. The class given is ADME. Particulars: rat, in vivo. A digest of the protocol: as §1
For the next data set, the system named is Hepatitis C virus. Put plainly: Compound was tested for the inhibition of HCV NS5B-mediated RNA synthesis. It counts as functional, Hepacivirus hominis. A digest of the protocol:
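Enzymatic activity of HCV NS5B Δ21 measured with nucleoside 5'-triphosphates as inhibitors, by an earlier protocol. Triphosphates purified by anion exchange, desalted by RP-HPLC, >90% pure, identity confirmed by MS. IC50 averaged over at least three separate determinations.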

pEC50, pIC50: −log10 of the molar value. Where only a bound is given, the exact number is not on record here.

For `C[C@@]1(O)[C@H](O)[C@@H](CO)O[C@H]1n1ccc2c(N)nccc21`, the pEC50 in the data set on Nucleic Acid is < 4.00. Moreover, the CC50 in data set [1] was > 100 µM.

For the compound `C[C@@]1(O)[C@H](O)[C@@H](CO)O[C@H]1n1cc(Cl)c2c(O)nc(N)nc21`, the pEC50 in the data set on Nucleic Acid was < 4.00. Further, the CC50 in data set [1] was > 100 µM.

`Cc1cn([C@@H]2O[C@H](CO)[C@@H](O)[C@@]2(C)O)c2ncnc(N)c12`: the pEC50 in the data set with Nucleic Acid was 4.47. Besides, in data set [1], the CC50 is > 100 µM.

Regarding `C[C@@]1(O)[C@H](O)[C@@H](CO)O[C@H]1n1cc(F)c2c(N)ncnc21`, in data set [2], the Tmax amounted to 30 min. In data set [3], this compound had a Clearance of 44 mL/min/kg. This compound gave a bioavailability in data set [4] of 51%. The compound further had a negative logarithm of the EC50 (pEC50) with Nucleic Acid of 7.15. This compound also came in with a Cmax in data set [5] of 600 nM. Further, in data set [1], the CC50 was > 100 µM. This compound also gave a half-life in data set [6] of 306 min.

`C[C@@]1(O)[C@H](O)[C@@H](CO)O[C@H]1n1ccc2c(N)ncnc21` [BETA-2'-C-METHYL-7-DEAZA-ADENOSINE] had a pEC50 in the data set on Nucleic Acid of 6.60. For the same compound, in data set [1], the CC50 is > 100 µM.

`C[C@@]1(O)[C@H](O)[C@@H](CO)O[C@H]1n1cc(C(=O)O)c2c(N)ncnc21` showed a negative logarithm of the EC50 (pEC50) in the data set with Nucleic Acid of 4.15. Besides, in data set [1], the CC50 is > 100 µM.

The compound `C[C@@]1(O)[C@H](O)[C@@H](CO)O[C@H]1n1ccc2c(N)nc(N)nc21` showed a pEC50 in the data set with Nucleic Acid of 4.00. Moreover, the cytotoxic concentration (CC50) in data set [1] was > 100 µM.

Consider `C[C@@]1(O)[C@H](O)[C@@H](CO)O[C@H]1n1ncc2c(N)ncnc21`, for which the pEC50 with Nucleic Acid is < 4.00. In addition, in data set [1], the CC50 was > 100 µM.

With `C[C@@]1(O)[C@H](O)[C@@H](CO)O[C@H]1n1cc(Br)c2c(N)ncnc21`, in the data set with Nucleic Acid, the negative logarithm of the EC50 (pEC50) is 6.62. The compound also came in with a CC50 in data set [1] of 40 µM.

Turning to `C[C@]1(O)C(n2cc(C#N)c3c(N)ncnc32)O[C@H](CO)[C@H]1O` (stereo partly drawn), the pEC50 with Nucleic Acid was 5.51. Besides, the 50% cytotoxic concentration (CC50) in data set [1] was ~50 µM.

As to `C[C@@]1(O)[C@H](O)[C@@H](CO)O[C@H]1n1cc(Cl)c2c(N)ncnc21`, in the data set on Nucleic Acid, the negative logarithm of the EC50 (pEC50) was 6.89. Moreover, the 50% cytotoxic concentration (CC50) in data set [1] is ~50 µM.

Regarding `C[C@@]1(O)[C@H](O)[C@@H](CO)O[C@H]1n1cnc2c(=O)[nH]c(N)nc21` [2'-B-METHYL-GUANOSINE], the bioavailability in data set [4] stood at 85%. For the same compound, in the data set with Nucleic Acid, the pEC50 was 5.46. The negative-log IC50 (pIC50) with Hepatitis C virus was 6.89. Besides, in data set [1], the CC50 was > 100 µM.

Compound `C[C@]1(O)C(n2cc(C(N)=O)c3c(N)ncnc32)O[C@H](CO)[C@H]1O` (stereo partly drawn) had a negative-log EC50 (pEC50) in the data set on Nucleic Acid of 7.10. Besides, the half-maximal cytotoxic concentration (CC50) in data set [1] is ~33 µM.

The compound `C[C@@]1(O)[C@H](O)[C@@H](CO)O[C@H]1n1ccc2c(N)nc(F)nc21` had a pEC50 in the data set with Nucleic Acid of 4.00. The CC50 in data set [1] was > 100 µM.

In the case of `C[C@@]1(O)[C@H](O)[C@@H](CO)O[C@H]1n1ccc2c(O)nc(N)nc21`, the negative-log EC50 (pEC50) in the data set on Nucleic Acid was < 4.00. Also, the CC50 in data set [1] is > 100 µM.

As for `C[C@@]1(O)[C@H](O)[C@@H](CO)O[C@H]1n1cnc2c(N)ncnc21`, the Clearance in data set [3] was > 200 mL/min/kg. The compound further had a bioavailability in data set [4] of 0%. Further, the pEC50 with Nucleic Acid is 6.59. Also, the pIC50 with Hepatitis C virus is 5.72. Further, in data set [1], the CC50 was > 100 µM. Also, the half-life in data set [6] was 18 min.
